Data: ChEMBL document CHEMBL4513216, “Probing the Open Global Health Chemical Diversity Library for Multistage-Active Starting Points for Next-Generation Antimalarials” (ACS Infect Dis, 2020)

Test: Toxicity liver stage against HepG2, at 10uM
Format: cell-based
Design: test concentration 10 uM, cell line HepG2-A16-CD81EGFP
Conditions: human, HepG2-A16-CD81EGFP cells; read-out: INHIBITION
Procedure, shortened: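 Uninfected HepG2-A16-CD81EGFP cells, 3 × 10^3 per well, 1536-well, plated on prespotted compound at 10 μM final, parasite-free screening media added to match infected plates; puromycin 10 μM positive, DMSO 0.5% negative; run in parallel with 48 h PbLuc assay at 37 °C, 5% CO2; viability by CellTiter-Glo luminescence, normalized to controls.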

SMILES | cytotoxicity at 10 µM
COCc1nc(N(C)C)ncc1C(=O)OC | 13.2%
O=c1[nH]c(NCCO)nc2c1C1(CCCCC1)Cc1ccccc1-2 | 7.11%
Cc1nccn1CC1CCN(C(=O)Cc2ccccc2)CC1 | -17%
Cc1oncc1C(=O)NCC1(O)CCc2ccccc2C1 (configuration not stated) | -6.29%
Cc1cccc(CN2CCc3[nH]nc(C(=O)N4CCOCC4)c3C2)n1 | 6.31%
CCS(=O)(=O)NCC1OCCc2cn(CC3CCOCC3)nc21 (configuration not stated) | 2.77%
Cc1ccc(NC(=O)Cn2cc(I)cn2)cc1C | 5.03%
COc1ccc(C2SCC(=O)Nc3ccsc32)cc1 (configuration not stated) | 10.5%
CCOC1(C)C(=O)c2ccccc2N1Nc1ccccc1C(=O)CC (configuration not stated) | 12.9%
CCN1CCN(S(=O)(=O)c2cc(C)c(C)cc2Br)CC1 | -9.74%
CNc1ncc(CN2CCC(CCc3ccccc3)CC2)cn1 | 5.19%
Nc1cc(N2CCOCC(Cc3ccc4[nH]ccc4c3)C2)ncn1 (configuration not stated) | -5.69%
Cn1cncc1CN1CCCC1c1cncc(Oc2ccc(F)cc2)n1 (configuration not stated) | -17.3%
Cc1noc(C)c1-c1ccnc(C2CCNCC2)c1 | -8.41%
CCc1c(C)nc2cc(C3CCN(Cc4ccc(F)cc4)C3)nn2c1O (configuration not stated) | -18.6%
Cc1cc(C)nc(N2CCC(c3cncc(-n4ccnc4)n3)CC2)n1 | -8.66%
Cc1cc(C(=O)NCCc2nc3c(s2)CCCC3)n(C)n1 | 20.5%
CN(C)C1(C(=O)NC2CCC(Oc3ccccc3C#N)CC2)CCC1 (configuration not stated) | 9.92%
COC(=O)CCN(C)C(=O)c1ccc(-c2cscn2)cc1 | -7.29%
COc1ccc(CN(C(=O)C2CCCOC2)c2ccncc2)cc1 (configuration not stated) | 6.35%
CC(C)c1cc(C(=O)N2CCc3ccccc3C2C(=O)O)n(C)n1 (configuration not stated) | 7.28%
CCN(C)S(=O)(=O)N(Cc1cscn1)c1ccccc1 | -3.81%
CCC1CCCN(Cc2nc3ccccc3c(=O)[nH]2)C1 (configuration not stated) | -46%

SMILES | cytotoxicity at 10 µM
CC(=O)c1cccc(NC(=O)NCCc2nnc[nH]2)c1 | -39.1%
COc1ccccc1CN(Cc1cccs1)S(=O)(=O)N(C)C(C)C | -46.7%
Cc1ccc(CN(CC(=O)NC2CCOCC2)c2ccc(F)cc2)o1 | 1.55%
COc1cccc(CNCc2c(C)nc3sc(C)cn23)c1OC | 32.8%
O=C(NCCCC(=O)N1Cc2ccccc2C1)NCc1cccnc1 | 11.9%
CC(NCCNS(=O)(=O)c1cccc(Cl)c1)C1CCOCC1 (configuration not stated) | -1.6%
O=C(Nc1ccccn1)NC1CCN(c2ccccc2OC(F)F)C1 (configuration not stated) | 11.7%
CN1CCOC(CNCCOc2cccc(C#N)c2)C1 (configuration not stated) | 7.56%
CCc1ccc(C2CCCCCN2C(=O)CNC(=O)NC2CC2)o1 (configuration not stated) | 0.0456%
CN(c1ccc(CNC(=O)c2ccc(O)nc2)cc1)C1CCCCC1 | -0.77%
CN(Cc1cccc(C#N)c1)c1ncc(C(N)=O)cc1Cl | 1.33%
O=C(NC1CCCCC1)C1CCCN(C(=O)Nc2ccccn2)C1 (configuration not stated) | 3.57%
Cc1nn(C)c(N(C)C)c1CNCc1cccc(Cl)c1 | -8.27%
N#CCCN(C(=O)CN1CCCC1c1ccccc1Cl)c1ccccc1 (configuration not stated) | 8.22%
COCc1nc2cc(NCc3cc[nH]n3)ccc2o1 | 6.7%
Cc1cnn(CCNCc2ccc(OCc3noc(C)n3)cc2)c1 | 1.33%
Cc1nn(C)c(C)c1OCC(=O)NCC(O)Cc1ccccc1 (configuration not stated) | -3.81%
CCN(CC)C(=O)N1CCN(C(=O)C2CCCc3[nH]ncc32)CC1 (configuration not stated) | -2.3%
CCOC(C)c1noc(CN2CCN(c3nnc(C)s3)CC2)n1 (configuration not stated) | -11.1%
COCC(C)(C#N)NC(=O)COc1ccccc1 (configuration not stated) | 7.51%
CCC(NC(=O)NCc1cccc(N(C)C)n1)c1nccs1 (configuration not stated) | 23.3%
CN(CCCc1ccc(C(F)(F)F)cc1)Cc1nccn1C | 9.05%
O=C(c1cncc(Br)c1)N1CCCc2ccc(F)cc21 | -1.01%

SMILES | cytotoxicity at 10 µM
CCOc1cc(CNC(C)c2sccc2C)ccn1 (configuration not stated) | -8.14%
CC(NC(=O)NCCc1cnn(C)c1)c1ccc(Cl)s1 (configuration not stated) | -2.47%
O=C(CN1CCC(Nc2ncccn2)CC1)Nc1ccccc1 | -17.5%
Cc1ccccc1C(=O)NC1CCN(Cc2ncc(C(C)(C)C)o2)CC1 | -17.5%
Cc1ccc(-n2ncc(C(=O)NC3CCCCC3)c2N)cc1 | -50.6%
Cc1cc(NC(=O)c2nc(N3CCCC3)ncc2Cl)nc(C(C)C)n1 | 69.3%
CSc1ccc(C(CN)N2CCc3sccc3C2)cc1 (configuration not stated) | -5.93%
Cc1nc(NCC2CC2)nc2c1COCC21CCN(S(=O)(=O)C2CC2)C1 (configuration not stated) | -84.8%
COCC1CN(C(=O)Cc2cccs2)Cc2c1cnn2C (configuration not stated) | -65.6%
FC(F)(F)CCc1ccnc(N2CCN(CCc3ccncc3)CC2)n1 | -5.86%
Cc1cc(F)c(C(C(=O)O)N2CCN(Cc3ccccn3)CC2)cc1Cl (configuration not stated) | 4.2%
CN1CCC(N(C)CCC(=O)N2CCC(Oc3ccc(Cl)cc3)CC2)C1 (configuration not stated) | 7.04%
Cc1cnc(C)c(N2C[C@H]3OC(=O)N(C4CCCC4)[C@H]3C2)n1 | 12.5%
Cc1cc(NC2CCCN(Cc3ccc(F)cc3)C2)n2nc(C)cc2n1 (configuration not stated) | 0.0152%
c1ccc(-c2nc3c(c(NCCn4cccc4)n2)CCNCC3)nc1 | -51.9%
COc1ccc(C(=O)N2CCC3(CC2)c2ccccc2[C@@H](N)[C@@H]3O)cc1 | -3.34%
CN(Cc1csc(-c2ccccc2)n1)C(=O)CCn1ccccc1=O | -2.84%
CC(=O)N[C@@H]1Cc2ccccc2[C@H]1Nc1ccncn1 | -43.6%
CCn1nc(CNC(=O)C2CCCN(CC(N)=O)C2)c2ccccc21 (configuration not stated) | -9.65%
CSC(C)CCN1CCC(n2cc(C3CCCCC3)nn2)CC1 (configuration not stated) | -1.39%
CN1CCC(N(C)CCC(=O)N2CCC(Cc3ccc(F)cc3)CC2)C1 (configuration not stated) | -1.9%
Cc1nc2c(c(NCc3ccccc3)n1)CCN(C(=O)NC(C)C)CC2 | 28.7%
Cc1ncsc1CCN(C)C(=O)CN1C(=O)OC[C@@H]1c1ccccc1 | -51.2%

SMILES | cytotoxicity at 10 µM
CCCc1cc(C(=O)N(C)Cc2ccc(OC)c3ncccc23)n(C)n1 | 37.2%
O[C@H]1Cc2ccccc2[C@H]1n1ccnc1-c1cc2n(n1)CCNC2 | 1.58%
CN(C)c1nc2c(c(N3CCc4ccccc4C3)n1)CCNC2 | 10.9%
CN(CCSc1ccccc1)C(=O)c1cn2c(n1)CNCC2 | -47.4%
N#Cc1cccc(C(=O)N2CCCC(O)(CO)CC2)c1 (configuration not stated) | 1.29%
NC(=O)c1cc2c(nc1Oc1ccc(CN3CCCC3)cc1F)CCC2 | -3.62%
OCCOc1ccccc1CN1CCCC(O)(CO)C1 (configuration not stated) | -38.7%
Cc1cc(C)cc(CN2CCN(Cc3cccc(CCN)c3)CC2=O)c1 | -18.3%
Cc1ccsc1CN(CCN(C)C)C(=O)C1=NNC(=O)CC1 | -13.4%
CCc1nn(C)c(Cl)c1CN1CCN(c2ccc(Cl)nn2)CC1 | 8.01%
CC(C)Cc1cc(C(=O)N2CCC[C@H]2C(=O)N2CCOCC2)on1 | 6.07%
COc1ncc(-c2cc(NC3CCCC3)nc3[nH]ccc23)c(OC)n1 | 16.3%
CCCc1cc(CNC2CCN(c3nc4ccccc4s3)CC2)on1 | -4.34%
COCc1nc2ncc3c(=O)n(-c4ccccc4OC)ccc3n2n1 | -8.17%
CCC(=O)Nc1cccc(OCC(=O)N(C)Cc2nccn2CC)c1 | 3.96%
Nc1nc2c(c(N3CCSCC3)n1)CCN(Cc1ccccn1)CC2 | -53%
COc1ccc(N(c2ccccc2)c2ccc(C(=O)O)s2)cc1 | -1.5%
Cc1ccsc1-c1nnc(C2CCN(Cc3ccc(F)cc3)CC2)o1 | 4.58%
COCCN1CCN(CCCS(=O)(=O)N(C)C)CC1C (configuration not stated) | 3.54%
CC(=O)c1ccc(S(=O)(=O)NCc2cccnc2N(C)C)cc1 | 12.6%
CC(C)C(=O)NC1CCCN(C(=O)c2ccc(O)c(Cl)c2)C1 (configuration not stated) | -6.04%
CCc1nc(C(=O)N2CCCC2)nn1-c1ccccc1Cl | -3.17%
CCOc1ccc(S(=O)(=O)NCc2cccnc2N(C)C)cc1 | 34.7%

SMILES | cytotoxicity at 10 µM
CCc1nc(CN(C)C2CCN(Cc3cnc(C)cn3)C2)no1 (configuration not stated) | 4.23%
CCc1ccc(CN2CCCCC2c2n[nH]cc2-c2cc(C)no2)cc1 (configuration not stated) | 35%
CO[C@@H]1CO[C@@]2(CCCN(Cc3nc(C)cs3)C2)C1 | -138%
O=S(=O)(c1cccs1)N1Cc2nc(CN3CCCC3)oc2C1 | -118%
CC[C@@H]1N(CC2CC2)CCC[C@]12CCC(=O)N2 | 15.4%
COc1cccc(-c2noc(C3CCN(CC4CCCCC4)C3)n2)c1 (configuration not stated) | -3.44%
CNC(=O)COC1COC2(CCN(Cc3cccnc3)CC2)C1 (configuration not stated) | 6.53%
Cc1ccc2c(c1)C1(CCNCC1)CC2NC1CC1 (configuration not stated) | -117%
Cc1occc1C(=O)N1C[C@@H]2OCCN(CCN3CCCC3)[C@@H]2C1 | -76.1%
c1cncc(OC[C@@H]2CCC[C@@]23CN(Cc2nccs2)CCO3)c1 | -63.3%
O=C(Cc1ccccn1)N1CCN2C[C@H](Oc3cncnc3)C[C@H]2C1 | -73%
Cc1cc(CN2CCc3c(CNc4ncccn4)cncc3C2)oc1C | -82.6%
Cc1noc(C)c1CN1CCc2ncnc(-c3ccc(F)cc3)c2CC1 | -100%
Cn1cc(CN2C[C@H]3CCC[C@@]3(COc3ccccn3)C2)cn1 | -107%
O=C(N1CCCC1)N1CCOCC2(CCN(Cc3cccs3)C2)C1 (configuration not stated) | -3.85%
Cc1occc1C(=O)N1CCC2(CCN(Cc3ccccn3)C2=O)C1 (configuration not stated) | -152%
COc1cc2c(cc1CNCc1ccnc(-n3cccn3)c1)OC(C)C2 (configuration not stated) | 11.2%
COc1cc(CNC(C)c2ccc(F)c(F)c2)cc2c1OCCO2 (configuration not stated) | -1.58%
Cc1nnc(CN2C[C@@H]3CC[C@H]2CN(C2Cc4ccccc4C2)C3)o1 | -1.06%
CN(C)C(=O)[C@H]1C[C@H]2CN(CCc3ccccc3)C[C@@H]1O2 | -94.2%
